Data from PubChem BioAssay AID623890 (Vanderbilt Specialized Chemistry Center, 2012).

Molecular target: Metabotropic glutamate receptor 5 (Rattus norvegicus) (UniProt P31424)
Assay: mGlu5 glutamate response modulation check – cell-based, rat, calcium flux, Fluo-4, selectivity assay for mGlu4 lead optimization, profiling panel (AID 623890)
Conditions: rat mGlu5 cells, Fluo-4 calcium flux, glutamate CRC shift, at 10 µM
In short: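 system = rat mGlu5-expressing cells | buffer or medium = HEPES- and probenecid-buffered HBSS, pH 7.3 | incubation = ~2.5 min compound pre-incubation, ~3 min post-agonist read | measured by = Fluo-4 calcium fluorescence, excitation 470 nm, emission 540 nm | evaluation = normalized peak calcium rise after glutamate, logistic fit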

Sequence of Metabotropic glutamate receptor 5 (Rattus norvegicus) (P31424 whole entry, looked up): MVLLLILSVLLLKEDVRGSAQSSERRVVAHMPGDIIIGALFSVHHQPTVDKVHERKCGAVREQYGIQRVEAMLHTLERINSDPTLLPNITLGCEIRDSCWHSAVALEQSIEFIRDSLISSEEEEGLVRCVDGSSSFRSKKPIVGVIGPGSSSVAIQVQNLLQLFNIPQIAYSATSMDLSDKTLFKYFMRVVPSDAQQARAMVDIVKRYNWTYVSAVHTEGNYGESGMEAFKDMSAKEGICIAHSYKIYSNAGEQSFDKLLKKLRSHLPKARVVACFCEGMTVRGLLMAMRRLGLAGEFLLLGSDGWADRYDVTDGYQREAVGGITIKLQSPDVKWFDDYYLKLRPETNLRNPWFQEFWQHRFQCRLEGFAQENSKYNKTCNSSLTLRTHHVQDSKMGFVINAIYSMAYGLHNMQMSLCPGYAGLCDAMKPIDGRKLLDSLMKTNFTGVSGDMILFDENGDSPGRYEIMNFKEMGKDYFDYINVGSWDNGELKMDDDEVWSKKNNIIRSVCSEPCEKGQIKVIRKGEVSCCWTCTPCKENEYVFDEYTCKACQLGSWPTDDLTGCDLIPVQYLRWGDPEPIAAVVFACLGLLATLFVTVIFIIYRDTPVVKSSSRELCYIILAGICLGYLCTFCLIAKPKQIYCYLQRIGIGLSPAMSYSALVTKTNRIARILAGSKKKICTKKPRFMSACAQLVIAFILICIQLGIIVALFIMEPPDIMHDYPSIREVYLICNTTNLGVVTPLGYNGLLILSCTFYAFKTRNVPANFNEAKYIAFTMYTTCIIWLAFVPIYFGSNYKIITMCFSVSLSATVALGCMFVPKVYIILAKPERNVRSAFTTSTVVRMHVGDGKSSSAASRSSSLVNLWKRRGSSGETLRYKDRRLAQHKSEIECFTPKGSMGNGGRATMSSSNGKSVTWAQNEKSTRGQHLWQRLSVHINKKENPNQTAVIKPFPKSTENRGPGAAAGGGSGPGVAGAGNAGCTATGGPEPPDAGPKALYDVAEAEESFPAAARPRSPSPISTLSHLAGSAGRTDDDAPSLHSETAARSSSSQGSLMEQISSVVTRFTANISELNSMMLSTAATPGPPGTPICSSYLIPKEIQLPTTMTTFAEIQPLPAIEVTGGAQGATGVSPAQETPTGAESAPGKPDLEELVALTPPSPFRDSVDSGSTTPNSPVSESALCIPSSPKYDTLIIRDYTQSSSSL

- fold shift of glutamate EC50: 0.304
- max response (measured here: glutamate max response with compound): 74%
SMILES: O=C(Nc1cccc(Cl)c1)c1ccccn1
